ChEMBL document CHEMBL1123529, “Analogues of substance P. Peptides containing D-amino acid residues in various positions of substance P and displaying agonist or receptor selective antagonist effects” (1986)
Several values for one entry are separate records, joined by “and”; a condition that tells them apart may be missing. Identical values can stand only once.

Legend:
[1] = target: Substance-P receptor (Cavia porcellus) (UniProt P30547); test: Evaluated in vitro for percent agonist activity in guinea pig ileum (substance P receptor); assay type: functional, tissue-based
[2] = In vitro antagonistic activity against Substance P on guinea pig ileum at concentration of 10 uM.; assay type: functional, Cavia porcellus
How it was run: (§1)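 Dose-response curves used a 3-min cycle with 1-min contact and washout, with SP or SP(6-11)-hexapeptide as agonist. Dose ratio is the agonist EC50 with antagonist divided by the EC50 alone. At least two preparations per compound; ratios under 2 were considered insignificant.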

[3] = In vitro antagonistic activity against Substance P(6-11) in guinea pig ileum at concentration of 10 uM.; assay type: functional, Cavia porcellus; how it was run: as §1
[4] = target: Substance-P receptor (Cavia porcellus) (UniProt P30547); test: Antagonistic activity against Substance P(6-11) receptor in guinea pig ileum at concentration of 5 uM.; assay type: functional, tissue-based
How it was run: (§2)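 Distal ileum from Dunkin-Hartley guinea pigs (300-350 g, both sexes) in a Krebs organ bath at 37 °C, gassed with 95% O2/5% CO2. Agonist (SP or SP(6-11)) dose-response curves run on a 3-min cycle with 1-min contact, with and without antagonist. Dose ratio = agonist EC50 with antagonist / EC50 alone. At least two preparations per compound; ratios below 2 taken as insignificant.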

[5] = target: Substance-P receptor (Cavia porcellus) (UniProt P30547); test: Antagonistic activity against Substance P receptor in guinea pig ileum at concentration of 5 uM.; assay type: functional, tissue-based; how it was run: as §2

Chain of Substance-P receptor (Cavia porcellus) (P30547 whole entry): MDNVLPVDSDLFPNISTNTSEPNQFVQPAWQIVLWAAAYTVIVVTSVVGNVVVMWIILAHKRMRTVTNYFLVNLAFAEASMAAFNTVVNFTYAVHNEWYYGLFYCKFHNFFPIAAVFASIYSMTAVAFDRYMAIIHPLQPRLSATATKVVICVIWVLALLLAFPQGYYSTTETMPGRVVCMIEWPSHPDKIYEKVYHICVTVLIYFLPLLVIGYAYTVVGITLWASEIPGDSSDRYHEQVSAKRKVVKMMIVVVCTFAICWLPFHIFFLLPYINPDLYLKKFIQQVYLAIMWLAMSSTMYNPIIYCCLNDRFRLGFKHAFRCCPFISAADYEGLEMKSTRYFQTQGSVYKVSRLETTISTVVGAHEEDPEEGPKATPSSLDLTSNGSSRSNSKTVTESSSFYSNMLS

| SMILES | SP [1] | Activity [2] | Activity [3] | other results |
| --- | --- | --- | --- | --- |
| CSCC[C@H](NC(=O)[C@H](CC(C)C)NC(=O)CNC(=O)[C@H](Cc1ccccc1)NC(=O)[C@H](Cc1ccccc1)NC(=O)[C@H](CCC(N)=O)NC(=O)[C@H](CCC(N)=O)NC(=O)C1CCCN1C(=O)[C@H](CCCCN)NC(=O)C1CCCN1C(=O)[C@@H](N)CCCN=C(N)N)C(N)=O (stereo in doubt) | 15% |  |  |  |
| COC(=O)[C@@H](CCSC)NC(=O)[C@H](CC(C)C)NC(=O)[C@@H](Cc1c[nH]c2ccccc12)NC(=O)[C@@H](Cc1c[nH]c2ccccc12)NC(=O)[C@@H](Cc1c[nH]c2ccccc12)NC(=O)[C@H](CCC(N)=O)NC(=O)[C@H](CCC(N)=O)NC(=O)[C@@H]1CCCN1C(=O)[C@H](CCCCNC(=O)OCc1ccccc1)NC(=O)[C@@H]1CCCN1C(=O)[C@@H](N)CCCN=C(N)N |  | 10 dose ratio | 5.6 dose ratio |  |
| COC(=O)[C@@H](CCSC)NC(=O)[C@H](CC(C)C)NC(=O)CNC(=O)[C@H](Cc1ccccc1)NC(=O)[C@H](Cc1ccccc1)NC(=O)[C@@H](NC(=O)[C@H](NC(=O)[C@@H]1CCCN1C(=O)[C@H](CCCCN)NC(=O)[C@@H]1CCCN1C(=O)[C@@H](N)CCCN=C(N)N)C(C)C)C(C)C | 0.005% |  |  |  |
| COC(=O)[C@H](CCSC)NC(=O)[C@H](CC(C)C)NC(=O)CNC(=O)[C@H](Cc1ccccc1)NC(=O)[C@H](Cc1ccccc1)NC(=O)[C@@H](Cc1ccccc1)NC(=O)[C@@H](Cc1ccccc1)NC(=O)[C@@H]1CCCN1C(=O)[C@H](CCCCNC(=O)OCc1ccccc1)NC(=O)[C@@H]1CCCN1C(=O)[C@H](CCCN=C(N)N)NC(=O)OCc1ccccc1 |  | <2 dose ratio | <2 dose ratio |  |
| COC(=O)[C@@H](CCSC)NC(=O)[C@H](CC(C)C)NC(=O)[C@@H](Cc1c[nH]c2ccccc12)NC(=O)[C@@H](Cc1c[nH]c2ccccc12)NC(=O)[C@@H](Cc1c[nH]c2ccccc12)NC(=O)[C@H](CCC(N)=O)NC(=O)[C@H](CCC(N)=O)NC(=O)[C@@H]1CCCN1C(=O)[C@H](CCCCN)NC(=O)[C@@H]1CCCN1C(=O)[C@@H](N)CCCN=C(N)N |  | 3.9 dose ratio and 7.2 dose ratio | 9.9 dose ratio |  |
| COC(=O)[C@H](CCSC)NC(=O)[C@H](CC(C)C)NC(=O)CNC(=O)[C@H](Cc1ccccc1)NC(=O)[C@H](Cc1ccccc1)NC(=O)[C@@H](Cc1ccccc1)NC(=O)[C@@H](Cc1ccccc1)NC(=O)[C@@H]1CCCN1C(=O)[C@H](CCCCN)NC(=O)[C@@H]1CCCN1C(=O)[C@@H](N)CCCN=C(N)N |  | <2 dose ratio | <2 dose ratio |  |
| CSCC[C@@H](NC(=O)[C@H](CC(C)C)NC(=O)CNC(=O)[C@H](Cc1ccccc1)NC(=O)[C@H](Cc1ccccc1)NC(=O)[C@@H](NC(=O)[C@H](NC(=O)[C@@H]1CCCN1C(=O)[C@H](CCCCNC(=O)OCc1ccccc1)NC(=O)[C@@H]1CCCN1C(=O)[C@H](CCCN=C(N)N)NC(=O)OCc1ccccc1)C(C)C)C(C)C)C(=O)O | < 0.0001% |  |  |  |
| CSCC[C@@H](NC(=O)[C@H](CC(C)C)NC(=O)CNC(=O)[C@H](Cc1ccccc1)NC(=O)[C@H](Cc1ccccc1)NC(=O)[C@@H](NC(=O)[C@H](NC(=O)[C@@H]1CCCN1C(=O)[C@H](CCCCN)NC(=O)[C@@H]1CCCN1C(=O)[C@@H](N)CCCN=C(N)N)C(C)C)C(C)C)C(=O)O | 6.4% |  |  |  |
| COC(=O)[C@H](CCSC)NC(=O)[C@H](Cc1c[nH]c2ccccc12)NC(=O)[C@@H](Cc1c[nH]c2ccccc12)NC(=O)[C@H](Cc1ccccc1)NC(=O)[C@H](Cc1ccccc1)NC(=O)[C@H](CCC(N)=O)NC(=O)[C@H](CCC(N)=O)NC(=O)[C@@H]1CCCN1C(=O)[C@H](CCCCNC(=O)OCc1ccccc1)NC(=O)[C@@H]1CCCN1C(=O)[C@H](CCCN=C(N)N)NC(=O)OCc1ccccc1 | 0% |  |  | Activity [4]: < 2 dose ratio; Activity [5]: < 2 dose ratio |
| COC(=O)[C@@H](CCSC)NC(=O)[C@H](CC(C)C)NC(=O)CNC(=O)[C@H](NC(=O)[C@H](NC(=O)[C@H](CCC(N)=O)NC(=O)[C@H](CCC(N)=O)NC(=O)[C@@H]1CCCN1C(=O)[C@H](CCCCNC(=O)OCc1ccccc1)NC(=O)[C@@H]1CCCN1C(=O)[C@H](CCCN=C(N)N)NC(=O)OCc1ccccc1)C(C)C)C(C)C |  | <2 dose ratio | <2 dose ratio |  |
| COC(=O)[C@H](CCSC)NC(=O)[C@H](CC(C)C)NC(=O)CNC(=O)[C@H](Cc1ccccc1)NC(=O)[C@H](Cc1ccccc1)NC(=O)[C@H](NC(=O)[C@H](NC(=O)[C@@H]1CCCN1C(=O)[C@H](CCCCNC(=O)OCc1ccccc1)NC(=O)[C@@H]1CCCN1C(=O)[C@H](CCCN=C(N)N)NC(=O)OCc1ccccc1)C(C)C)C(C)C |  | <2 dose ratio | <2 dose ratio |  |
| COC(=O)[C@@H](CCSC)NC(=O)C(Cc1ccccc1)NC(=O)C(Cc1ccccc1)NC(=O)C(Cc1ccccc1)NC(=O)C(Cc1ccccc1)NC(=O)[C@H](CCC(N)=O)NC(=O)[C@H](CCC(N)=O)NC(=O)[C@@H]1CCCN1C(=O)[C@H](CCCCNC(=O)OCc1ccccc1)NC(=O)[C@@H]1CCCN1C(=O)[C@H](CCCN=C(N)N)NC(=O)OCc1ccccc1 (stereo in doubt) | < 0.0001% | <2 dose ratio | <2 dose ratio |  |
| COC(=O)[C@@H](CCSC)NC(=O)[C@H](CC(C)C)NC(=O)CNC(=O)[C@H](Cc1ccccc1)NC(=O)[C@H](Cc1ccccc1)NC(=O)[C@H](Cc1ccccc1)NC(=O)[C@@H](Cc1ccccc1)NC(=O)[C@@H]1CCCN1C(=O)[C@H](CCCCNC(=O)OCc1ccccc1)NC(=O)[C@@H]1CCCN1C(=O)[C@H](CCCN=C(N)N)NC(=O)OCc1ccccc1 | < 0.0001% |  |  |  |
| COC(=O)[C@@H](CCSC)NC(=O)[C@H](CC(C)C)NC(=O)[C@@H](Cc1c[nH]c2ccccc12)NC(=O)[C@@H](Cc1c[nH]c2ccccc12)NC(=O)[C@@H](Cc1c[nH]c2ccccc12)NC(=O)[C@H](CCC(N)=O)NC(=O)[C@H](CCC(N)=O)NC(=O)[C@@H]1CCCN1C(=O)[C@H](CCCCNC(=O)OCc1ccccc1)NC(=O)[C@@H]1CCCN1C(=O)[C@H](CCCN=C(N)N)NC(=O)OCc1ccccc1 |  | <2 dose ratio | <2 dose ratio |  |
| CSCC[C@H](NC(=O)[C@H](CC(C)C)NC(=O)CNC(=O)[C@H](Cc1ccccc1)NC(=O)[C@H](Cc1ccccc1)NC(=O)[C@H](CCC(N)=O)NC(=O)[C@H](CCC(N)=O)NC(=O)C1CCCN1C(=O)[C@H](CCCCNC(=O)OCc1ccccc1)NC(=O)C1CCCN1C(=O)[C@H](CCCN=C(N)N)NC(=O)OCc1ccccc1)C(=O)O (stereo in doubt) | 63% |  |  |  |
| COC(=O)[C@H](CCSC)NC(=O)[C@H](CC(C)C)NC(=O)CNC(=O)[C@H](Cc1ccccc1)NC(=O)[C@H](Cc1ccccc1)NC(=O)[C@H](CCC(N)=O)NC(=O)[C@H](CCC(N)=O)NC(=O)C1CCCN1C(=O)[C@H](CCCCNC(=O)OCc1ccccc1)NC(=O)C1CCCN1C(=O)[C@H](CCCN=C(N)N)NC(=O)OCc1ccccc1 (stereo in doubt) | 7% |  |  |  |
| COC(=O)[C@@H](CCSC)NC(=O)[C@H](CC(C)C)NC(=O)CNC(=O)[C@H](Cc1ccccc1)NC(=O)[C@H](Cc1ccccc1)NC(=O)[C@@H]1CCCN1C(=O)[C@H]1CCCN1C(=O)[C@@H]1CCCN1C(=O)[C@H](CCCCN)NC(=O)[C@@H]1CCCN1C(=O)[C@@H](N)CCCN=C(N)N | 0.066% |  |  |  |
| COC(=O)[C@@H](CCSC)NC(=O)[C@H](CC(C)C)NC(=O)CNC(=O)[C@H](Cc1ccccc1)NC(=O)[C@H](Cc1ccccc1)NC(=O)[C@H](Cc1ccccc1)NC(=O)[C@@H](Cc1ccccc1)NC(=O)[C@@H]1CCCN1C(=O)[C@H](CCCCN)NC(=O)[C@@H]1CCCN1C(=O)[C@@H](N)CCCN=C(N)N | 0% |  |  |  |
| COC(=O)[C@@H](CCSC)NC(=O)[C@H](CC(C)C)NC(=O)CNC(=O)[C@@H](NC(=O)[C@H](NC(=O)[C@H](CCC(N)=O)NC(=O)[C@H](CCC(N)=O)NC(=O)[C@@H]1CCCN1C(=O)[C@H](CCCCNC(=O)OCc1ccccc1)NC(=O)[C@@H]1CCCN1C(=O)[C@H](CCCN=C(N)N)NC(=O)OCc1ccccc1)C(C)C)C(C)C | < 0.0001% |  |  |  |
| CSCC[C@@H](NC(=O)[C@H](CC(C)C)NC(=O)[C@@H](Cc1c[nH]c2ccccc12)NC(=O)[C@@H](Cc1c[nH]c2ccccc12)NC(=O)[C@@H](Cc1c[nH]c2ccccc12)NC(=O)[C@H](CCC(N)=O)NC(=O)[C@H](CCC(N)=O)NC(=O)[C@@H]1CCCN1C(=O)[C@H](CCCCNC(=O)OCc1ccccc1)NC(=O)[C@@H]1CCCN1C(=O)[C@H](CCCN=C(N)N)NC(=O)OCc1ccccc1)C(=O)O |  | <2 dose ratio |  |  |
| COC(=O)[C@@H](CCSC)NC(=O)[C@H](CC(C)C)NC(=O)CNC(=O)[C@H]1CCCN1C(=O)[C@H]1CCCN1C(=O)[C@H](CCC(N)=O)NC(=O)[C@H](CCC(N)=O)NC(=O)[C@@H]1CCCN1C(=O)[C@H](CCCCNC(=O)OCc1ccccc1)NC(=O)[C@@H]1CCCN1C(=O)[C@H](CCCN=C(N)N)NC(=O)OCc1ccccc1 | < 0.0001% | <2 dose ratio | <2 dose ratio |  |
| CSCC[C@H](NC(=O)[C@H](CC(C)C)NC(=O)CNC(=O)[C@H](Cc1ccccc1)NC(=O)[C@H](Cc1ccccc1)NC(=O)[C@H](NC(=O)[C@H](NC(=O)[C@@H]1CCCN1C(=O)[C@H](CCCCNC(=O)OCc1ccccc1)NC(=O)[C@@H]1CCCN1C(=O)[C@H](CCCN=C(N)N)NC(=O)OCc1ccccc1)C(C)C)C(C)C)C(=O)O |  | <2 dose ratio | <2 dose ratio |  |
